Reference: ChEMBL document CHEMBL3272347, “Adamantanamine derivatives. Antimicrobial activities of certain Mannich bases” (1976)

Assays:
Assay type in all cases: functional
[1] = test system: Mycolicibacterium smegmatis; assay: Antimicrobial activity against Mycobacterium smegmatis OU 10049 assessed as zone of inhibition after 48 hrs at 0.5 mg/0.1 ml by agar diffusion method
In short: (§1)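 Mycobacterium disk diffusion on MDTM agar. Each disk (12.7 mm) got 0.1 ml of Me2SO solution, was air-stood 30 min, then was placed four per seeded plate. Plates were incubated at 37° for 48 hr. Zone diameter was measured by caliper to 0.1 mm. Results averaged 2–4 replicate disks and ≥2 independent-day experiments.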

Mycolicibacterium phlei [2] = assay: Antimicrobial activity against Mycobacterium phlei ATCC 356 assessed as zone of inhibition after 48 hrs at 0.5 mg/0.1 ml by agar diffusion method; in short: as §1
Staphylococcus aureus [3] = assay: Antimicrobial activity against Staphylococcus aureus ATCC 10014 assessed as zone of inhibition after 24 hrs at 0.1 mg/0.1 ml by agar diffusion method
In short: (§2)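 Bacteria were tested on seeded agar plates with 12.7-mm disks, each loaded with 0.1 ml of compound in Me2SO (stock used directly or Me2SO-diluted). Disks were held 30 min on a wire screen before placement, four per plate. Incubation was 37°, 24 hr. Inhibition zones were measured by caliper to the nearest 0.1 mm. Replicates were 2–4 per dilution over at least two separate days, averaged.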

Escherichia coli [4] = assay: Antimicrobial activity against Escherichia coli ATCC 8739 assessed as zone of inhibition after 24 hrs at 2 mg/0.1 ml by agar diffusion method; in short: as §2
Escherichia coli [5] = assay: Antimicrobial activity against Escherichia coli ATCC 10586 assessed as zone of inhibition after 24 hrs at 2 mg/0.1 ml by agar diffusion method; in short: as §2
Aspergillus niger [6] = assay: Antimicrobial activity against Aspergillus niger OU S-23 assessed as zone of inhibition after 48 hrs at 2 mg/0.1 ml by agar diffusion method
In short: (§3)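 Disk agar diffusion on SDA. Compound in Me2SO stock, used neat or diluted in Me2SO, was loaded at 0.1 ml per 12.7-mm disk. Disks stood 30 min on mesh, then went four per seeded plate. Plates ran at 37° for 48 hr (A. niger) or 24 hr (C. albicans). Zones were read by caliper to 0.1 mm. There were 2–4 replicate disks per dilution and ≥2 experiments on separate days with same-day stocks; results were averaged.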

Pseudomonas aeruginosa = assay: Antimicrobial activity against Pseudomonas aeruginosa OU 10048 assessed as zone of inhibition after 24 hrs at 4 mg/0.1 ml by agar diffusion method; in short: as §2
Escherichia coli [7] = assay: Antimicrobial activity against Escherichia coli ATCC 11303 assessed as zone of inhibition after 24 hrs at 1 mg/0.1 ml by agar diffusion method; in short: as §2
Staphylococcus aureus [8] = assay: Antimicrobial activity against Staphylococcus aureus ATCC 10001 assessed as zone of inhibition after 24 hrs at 0.1 mg/0.1 ml by agar diffusion method; in short: as §2
Candida albicans [9] = assay: Antimicrobial activity against Candida albicans CDC MI-023 assessed as zone of inhibition after 24 hrs at 2 mg/0.1 ml by agar diffusion method; in short: as §3
Staphylococcus aureus [10] = assay: Antimicrobial activity against Staphylococcus aureus ATCC 10001 assessed as zone of inhibition after 24 hrs at 1 mg/0.1 ml by agar diffusion method; in short: as §2
Escherichia coli [11] = assay: Antimicrobial activity against Escherichia coli ATCC 11303 assessed as zone of inhibition after 24 hrs at 0.5 mg/0.1 ml by agar diffusion method; in short: as §2
Escherichia coli [12] = assay: Antimicrobial activity against Escherichia coli by tube dilution method
In short: (§4)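 MIC was found by tube dilution, with Me2SO as carrier solvent diluted in the tubes. For M. smegmatis, separate determinations were made in MDTM broth and in MDTM agar.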

Staphylococcus aureus [13] = assay: Antimicrobial activity against Staphylococcus aureus ATCC 10014 assessed as zone of inhibition after 24 hrs at 1 mg/0.1 ml by agar diffusion method; in short: as §2
Staphylococcus aureus [14] = assay: Antimicrobial activity against Staphylococcus aureus by tube dilution method; in short: as §4
[15] = test system: Mycolicibacterium smegmatis; assay: Antimicrobial activity against Mycobacterium smegmatis by tube dilution method; in short: as §4
Escherichia coli [16] = assay: Antimicrobial activity against Escherichia coli ATCC 8739 assessed as zone of inhibition after 24 hrs at 1 mg/0.1 ml by agar diffusion method; in short: as §2
Candida albicans [17] = assay: Antimicrobial activity against Candida albicans CDC MI-023 assessed as zone of inhibition after 24 hrs at 0.5 mg/0.1 ml by agar diffusion method; in short: as §3
Aspergillus niger [18] = assay: Antimicrobial activity against Aspergillus niger OU S-23 assessed as zone of inhibition after 48 hrs at 4 mg/0.1 ml by agar diffusion method; in short: as §3
Escherichia coli [19] = assay: Antimicrobial activity against Escherichia coli ATCC 10586 assessed as zone of inhibition after 24 hrs at 1 mg/0.1 ml by agar diffusion method; in short: as §2
[20] = test system: Mycolicibacterium smegmatis; assay: Antimicrobial activity against Mycobacterium smegmatis OU 10049 assessed as zone of inhibition after 48 hrs at 1 mg/0.1 ml by agar diffusion method; in short: as §1
Candida albicans [21] = assay: Antimicrobial activity against Candida albicans CDC MI-023 assessed as zone of inhibition after 24 hrs at 4 mg/0.1 ml by agar diffusion method; in short: as §3
Staphylococcus aureus [22] = assay: Antimicrobial activity against Staphylococcus aureus ATCC 10001 assessed as zone of inhibition after 24 hrs at 0.5 mg/0.1 ml by agar diffusion method; in short: as §2
Staphylococcus aureus [23] = assay: Antimicrobial activity against Staphylococcus aureus ATCC 10014 assessed as zone of inhibition after 24 hrs at 0.5 mg/0.1 ml by agar diffusion method; in short: as §2
Escherichia coli [24] = assay: Antimicrobial activity against Escherichia coli ATCC 11303 assessed as zone of inhibition after 24 hrs at 2 mg/0.1 ml by agar diffusion method; in short: as §2
[25] = test system: Mycolicibacterium smegmatis; assay: Antimicrobial activity against Mycobacterium smegmatis OU 10049 assessed as zone of inhibition after 48 hrs at 0.25 mg/0.1 ml by agar diffusion method; in short: as §1
Mycolicibacterium phlei [26] = assay: Antimicrobial activity against Mycobacterium phlei ATCC 356 assessed as zone of inhibition after 48 hrs at 0.25 mg/0.1 ml by agar diffusion method; in short: as §1
Candida albicans [27] = assay: Antimicrobial activity against Candida albicans CDC MI-023 assessed as zone of inhibition after 24 hrs at 0.1 mg/0.1 ml by agar diffusion method; in short: as §3

Row | MIC (Escherichia coli [12]) [µg/mL] | MIC (Staphylococcus aureus [14]) [µg/mL] | MIC [15] [µg/mL] | SMILES | inhibition zone (IZ) [1] [mm] | inhibition zone (IZ) (Mycolicibacterium phlei [2]) [mm] | inhibition zone (IZ) (Staphylococcus aureus [3]) [mm] | inhibition zone (IZ) (Escherichia coli [4]) [mm] | inhibition zone (IZ) (Escherichia coli [5]) [mm] | inhibition zone (IZ) (Pseudomonas aeruginosa) [mm] | inhibition zone (IZ) (Staphylococcus aureus [8]) [mm] | inhibition zone (IZ) (Escherichia coli [11]) [mm] | inhibition zone (IZ) (Escherichia coli [16]) [mm] | inhibition zone (IZ) (Aspergillus niger [18]) [mm] | inhibition zone (IZ) (Escherichia coli [19]) [mm] | further results
1 |  |  |  | Cl.O=C(CCNC12CC3CC(CC(C3)C1)C2)c1cccc([N+](=O)[O-])c1 | 16.6 | 19.1 | 15.7 | 16.3 | 16.8 | 15 | 15.4 |  |  |  |  | inhibition zone (IZ) (Aspergillus niger [6]): 15 mm; inhibition zone (IZ) (Escherichia coli [7]): 15.5 mm; inhibition zone (IZ) (Candida albicans [9]): 16.2 mm
2 | 1000 | 500 | 250 | Cl.O=C(CCNC12CC3CC(CC(C3)C1)C2)c1ccc(F)cc1 | 15.3 | 17.7 |  |  |  | 15 |  | 17.6 | 16.7 | 15 | 16.5 | inhibition zone (IZ) (Staphylococcus aureus [10]): 19.1 mm; inhibition zone (IZ) (Staphylococcus aureus [13]): 16.6 mm; inhibition zone (IZ) (Candida albicans [17]): 16.6 mm
3 |  |  |  | Cl.O=C(CCNC12CC3CC(CC(C3)C1)C2)c1ccc(O)cc1 |  | 16.3 |  | 16 | 16 | 15 |  |  |  | 15 |  | inhibition zone (IZ) [20]: 19 mm; inhibition zone (IZ) (Candida albicans [21]): 15.4 mm; inhibition zone (IZ) (Staphylococcus aureus [22]): 15.6 mm; inhibition zone (IZ) (Staphylococcus aureus [23]): 15.3 mm; inhibition zone (IZ) (Escherichia coli [24]): 17.2 mm
4 | 500 | 125 | 125 | Cl.O=C(CCNC12CC3CC(CC(C3)C1)C2)c1cccc(Br)c1 |  |  | 17.5 |  |  | 15 | 18.7 | 17.5 | 18.2 | 16.8 | 17.4 | inhibition zone (IZ) [25]: 17.6 mm; inhibition zone (IZ) (Mycolicibacterium phlei [26]): 20 mm; inhibition zone (IZ) (Candida albicans [27]): 15.3 mm
